# KCNK9 inh: KCNK9 potassium channel inhibitors, primary screen, HEK293 cells, thallium flux | Potassium channel subfamily K member 9 (Homo sapiens), Q9NPC2 | FluxOR thallium flux fluorescence; active compounds read low | B-score at 10 µM | 1.2% of 310,000 active;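 active = ratio B-score over 3 SD below the library mean, with starting fluorescence within 5 SD of its mean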;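 note: negative B-score means less thallium flux so channel inhibition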
# KCNQ1 inh: inhibitors of human KCNQ1 channel, primary screen, cell-based, thallium flux, high-throughput; 1.3% of 310,000 active; B-score at 10 µM; AID 2642, 2010; Potassium voltage-gated channel subfamily KQT member 1 (Homo sapiens), P51787; CHO-K1 KCNQ1, FluxOR thallium flux fluorescence; active compounds read high;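 active = compounds whose thallium flux B-score, printed positive for inhibition, exceeds three library SD while starting fluorescence stays within three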;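 note: channel opened by potassium depolarization with thallium stimulus after 20 min compound exposure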
# KCNK3 block: human KCNK3 channel inhibitors, primary screen, CHO cells, FluxOR thallium flux, B-score; FluxOR fluorescence; active compounds read low; 0.84% of 340,000 active; Potassium channel subfamily K member 3 (Homo sapiens), O14649; B-score at 10 µM;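 active = B-score under library mean minus 4 SD, starting fluorescence ratio at most library mean plus 5 SD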;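 note: more negative B-score means stronger inhibition of thallium flux through KCNK3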
# KCNQ1 act: potentiators or activators of KCNQ1 channel, primary screen, cell-based, thallium flux, high-throughput. Potassium voltage-gated channel subfamily KQT member 1 (Homo sapiens), P51787. 0.35% of 310,000 active. CHO-K1 KCNQ1, thallium flux FluxOR fluorescence; active compounds read high. B-score at 10 µM;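 active = fluorescence ratio B-score, a plate-corrected score, at least three library SD, with initial intensity B-score within 5 SD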
#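 assay system = KCNQ1-transfected CHO-K1 cells | medium = assay buffer with matched DMSO | probe or stimulus = depolarizing K+/Tl+ stimulus, K2SO4 and Tl2SO4 each 12.5 mM in 5x stock | dosing = single dose | incubation = dye 90 min, compound 20 min, room temperature | detection = kinetic FluxOR fluorescence, 10 s baseline plus 110 s post-stimulus | evaluation = ratio B score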
# hERG protect: hERG rescue from dofetilide block, primary screen, cell-based, CHO-hERG, FluxOR thallium flux, dofetilide IC70; Voltage-gated inwardly rectifying potassium channel KCNH2 (Homo sapiens), Q12809; dofetilide IC70 present; activation (rescue from dofetilide block), less the hit threshold, % at 10 µM; 0.51% of 310,000 active; AID 1511, 2009;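 active = activation above the mean of controls blocked by dofetilide plus 5 SD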;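 note: thallium influx through hERG after potassium depolarization seen as dye fluorescence rise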
# KCC2 mod: KCC2 cotransporter modulators, thallium flux, primary screen, cell-based, HEK293 KCC2, FluoZin-2 fluorescence, MLSMR | B-score of Tl+ flux slope (higher = more flux/activation; lower = inhibition) at 10 µM | AID 1456, 2008 | KCC2 cells, thallium flux FluoZin-2 fluorescence | 2.2% of 190,000 active | Solute carrier family 12 member 5 (Homo sapiens), Q9H2X9;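 active = thallium flux slope and its plate-corrected score both differing from the plate sample mean at a set confidence after two filtering rounds, in either direction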;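 note: slope of fluorescence scaled to starting intensity during 10 to 20 s after thallium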
# * = called active by the depositor; i = inactive; nt = no result shown. Most compounds without a hit are left out; they make up all but 4.1% or so of the library.
SMILES,KCNK9 inh,KCNQ1 inh,KCNK3 block,KCNQ1 act,hERG protect,KCC2 mod
O=S(=O)(Nc1ccc(-n2cccc2)cc1)c1ccc(F)cc1,i,i,i,i,-5.7,-0.895
Cc1cc(OCC(=O)NCC2CCC(C(=O)O)CC2)c2c(C)c(C)c(=O)oc2c1 (stereo not given),i,i,i,i,-6.5,nt
O=C1OCC2=C1C(c1ccc(F)cc1)Sc1ccccc1N2 (stereo not given),i,i,i,i,6.0*,0.816
N#Cc1c2c(c(NCCN3CCOCC3)n3c1nc1ccccc13)CCCC2,i,i,-8.92*,i,-11.5,-1.44
COc1ccc(NC(=O)NCCCCc2ccccc2)c(OC)c1,i,i,i,i,4.6*,nt
CCCCn1c(O)c(N=NC(=O)c2ccncc2)c2cc(Br)ccc21,i,i,i,i,-5.7,0.545
CCN(C(=O)COC(=O)CCC1CCCC1)c1c(N)n(Cc2ccccc2)c(=O)[nH]c1=O,nt,nt,i,nt,nt,nt
CS(=O)(=O)Nc1nc2n(n1)C(c1ccccc1)C=C(c1ccc(Br)cc1)N2 (stereo not given),i,12*,i,i,-17.3,nt
Cc1ccc(C(=O)NC(=S)N(C)C2CCCCC2)cc1,i,i,i,17*,14.7*,nt
COCCN(C(=O)CSc1nc2ccccc2c(=O)n1C(C)COC)c1c(N)n(Cc2ccccc2)c(=O)[nH]c1=O (stereo not given),i,i,i,i,-11.3,1.56
O=C1C(=Cc2cccn2-c2ccc(O)cc2)C(=O)c2ccccc21,i,i,i,i,4.7*,nt
Cc1ccc2[nH]c(O)c(N=Nc3nc4ccccc4s3)c2c1,i,i,i,i,-5.0,39.6*
Cc1cccc(N2C(=O)C(Oc3ccc(Cl)cc3Cl)C2C=O)c1C (stereo not given),nt,nt,i,nt,nt,-3.01*
COc1ccc(-c2csc3ncnc(N4CCN(S(=O)(=O)c5ccc(C)cc5)CC4)c23)cc1,i,i,i,i,-13.9,nt
Nc1c(-c2cccc(Cl)c2)cnn1-c1ccccc1,-7.57*,i,i,i,-8.0,nt
Fc1ccc(C(c2ccc(F)cc2)N2CCN(C/C=C/c3ccccc3)CC2)cc1,i,8*,i,i,-15.8,1.18
O=C(Nc1cccc(S(=O)(=O)NC2=NCCC2)c1)c1cn(-c2ccccc2)nc1-c1ccc(F)cc1,nt,nt,i,nt,nt,nt
Cc1cc(C)cc(OCC(=O)N(Cc2ccccc2)C2CCS(=O)(=O)C2)c1 (stereo not given),i,i,i,i,-5.7,nt
S=c1[nH]nc(COc2ccc3ccccc3c2)o1,i,i,i,i,-4.9,-5.71*
O=C(Nc1nnc(-c2ccccc2)o1)c1ccc(Cl)cc1,i,i,i,11*,0.1,64.3*
CCOC(=O)/C(C#N)=C/c1ccc(SC)cc1,i,i,i,i,42.5*,0.096
NC(=O)c1ccccc1NC(=O)/C=C/C(=O)O,i,i,i,i,15.3*,0.627
COc1cc(C2c3cc4c(cc3OC(NCCc3ccccc3)C2C)OCO4)cc(OC)c1OC (stereo not given),nt,nt,i,nt,nt,nt
CCOc1ccc(C(=O)Nc2nnc(S(=O)(=O)Nc3ccccc3C)s2)cc1,i,i,i,i,-13.5,nt
CCOC(=O)C1=C(C)N=C2SCCC(=O)N2C1c1ccc(C(=O)OC)cc1 (stereo not given),i,i,i,i,-8.5,nt
CC(C)CC(=O)Nc1nnc(S(=O)(=O)N(C)Cc2ccco2)s1,i,i,i,i,-8.5,nt
COc1cccc(CC2(CO)CCCN(Cc3cn(C)c4ccccc34)C2)c1 (stereo not given),i,i,i,i,-9.6,0.391
COc1cccc(N2CCN(c3ncnc4c3[nH]c3ccc(F)cc34)CC2C)c1 (stereo not given),i,13*,-13.3*,i,-37.5,-1.02

# Screening results deposited in PubChem by several laboratories.
